Structures are written as SMILES. Calls of active or inactive are those of the source. No cut-off for these calls is given here.

Assay [1] has as its target T1, Androgen receptor (Homo sapiens, UniProt P10275).
T1 sequence (P10275 whole entry): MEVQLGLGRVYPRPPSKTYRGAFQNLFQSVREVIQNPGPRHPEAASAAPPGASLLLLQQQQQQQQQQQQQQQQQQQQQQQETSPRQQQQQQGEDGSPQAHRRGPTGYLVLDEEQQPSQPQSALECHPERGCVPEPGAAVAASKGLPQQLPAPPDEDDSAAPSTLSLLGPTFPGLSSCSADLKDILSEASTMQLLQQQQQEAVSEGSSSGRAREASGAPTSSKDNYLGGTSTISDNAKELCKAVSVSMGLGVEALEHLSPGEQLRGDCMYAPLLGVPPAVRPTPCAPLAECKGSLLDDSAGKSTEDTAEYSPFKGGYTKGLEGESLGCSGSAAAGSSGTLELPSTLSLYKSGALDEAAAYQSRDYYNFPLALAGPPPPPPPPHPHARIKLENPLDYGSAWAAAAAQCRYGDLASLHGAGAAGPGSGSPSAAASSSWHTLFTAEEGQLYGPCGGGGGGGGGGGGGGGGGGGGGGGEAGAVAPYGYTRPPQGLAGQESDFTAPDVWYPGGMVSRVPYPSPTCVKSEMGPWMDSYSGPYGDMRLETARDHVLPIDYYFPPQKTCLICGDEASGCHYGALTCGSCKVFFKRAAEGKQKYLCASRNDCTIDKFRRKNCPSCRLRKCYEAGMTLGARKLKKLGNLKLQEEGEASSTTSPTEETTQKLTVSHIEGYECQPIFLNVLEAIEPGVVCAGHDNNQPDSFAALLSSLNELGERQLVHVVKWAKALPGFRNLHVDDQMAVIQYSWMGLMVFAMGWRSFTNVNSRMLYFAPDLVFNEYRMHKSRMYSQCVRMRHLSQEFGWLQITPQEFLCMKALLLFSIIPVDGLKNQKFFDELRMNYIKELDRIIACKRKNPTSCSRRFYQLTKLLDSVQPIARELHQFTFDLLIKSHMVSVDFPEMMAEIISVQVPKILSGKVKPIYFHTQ
The assay can be described thus: Inhibition of BF3 site of androgen receptor in human LNCAP cells expressing ARR2PB after 3 days by eGFP transcriptional assay. It counts as cell-based.

For assay [2], the target named is T2, Estrogen receptor (Homo sapiens) (UniProt P03372).
T2 sequence (whole entry): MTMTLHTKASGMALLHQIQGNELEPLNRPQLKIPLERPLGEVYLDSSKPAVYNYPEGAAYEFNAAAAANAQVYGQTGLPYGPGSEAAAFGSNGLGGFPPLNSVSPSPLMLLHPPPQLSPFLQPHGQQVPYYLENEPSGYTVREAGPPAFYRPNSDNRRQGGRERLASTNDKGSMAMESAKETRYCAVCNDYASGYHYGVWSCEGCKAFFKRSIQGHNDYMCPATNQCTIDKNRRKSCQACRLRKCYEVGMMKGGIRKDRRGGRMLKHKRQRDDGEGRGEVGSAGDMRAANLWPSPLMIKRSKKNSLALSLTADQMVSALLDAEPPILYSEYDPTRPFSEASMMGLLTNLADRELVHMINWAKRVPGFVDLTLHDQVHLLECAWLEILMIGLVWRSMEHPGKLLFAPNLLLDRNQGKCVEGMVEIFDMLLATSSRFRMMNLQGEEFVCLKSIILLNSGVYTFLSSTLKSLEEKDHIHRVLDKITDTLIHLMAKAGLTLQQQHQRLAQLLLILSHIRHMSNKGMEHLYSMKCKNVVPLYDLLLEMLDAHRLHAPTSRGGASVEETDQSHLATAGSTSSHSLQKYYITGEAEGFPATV
The assay can be described thus: Inhibition of estrogen receptor alpha in human MCF7 cells at 1 to 10 uM after 3 days by luciferase reporter gene assay. Format: cell-based. An outline of the steps: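 MCF-7 cells were kept 5 days in phenol-red-free RPMI 1640 with 10% CSS, then seeded. After 24 h they were transfected with a luciferase plasmid driven by a consensus estrogen response element. Next day they were treated with 1 nM E2 plus test compound (10 µM final) in 0.1% EtOH/0.1% DMSO. Cells were lysed 24 h later and luminescence read.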
In general terms: A reporter such as luciferase makes a cellular process visible.

The next assay deals with PC-3. Kind of assay: Cytotoxicity against AR independent human PC3 cells assessed as growth inhibition at 6 uM after 4 days. Format: functional, cell-based. Put shortly: (§1)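 Viability read after a 4-day incubation with compound at 6 µM in LNCaP, enzalutamide-resistant LNCaP-derived and AR-independent PC3 prostate cancer cells; data given as mean ± SEM.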
The subject of assay [3] is LNCaP. Kind of assay: Cytotoxicity against enzalutamide-resistant human LNCAP cells assessed as growth inhibition at 6 uM after 4 days. Format: functional, cell-based. An outline of the steps:
as §1

For assay [4], the system named is LNCaP. Kind of assay: Cytotoxicity against human LNCAP cells assessed as growth inhibition at 6 uM after 4 days. Format: functional, cell-based. Put shortly:
as §1

In assay [5] the target is T1, Androgen receptor. It counts as cell-based, LNCaP.
The target of assay [6] is T1, Androgen receptor. The assay can be described thus: Inhibition of BF3 site of androgen receptor in human LNCAP cells expressing ARR2PB assessed as reduction in PSA level after 3 days. It counts as cell-based.

Compound `O=C(O)CCn1c(SCCOc2ccccc2)nc2ccccc21` registered an IC50 against Androgen receptor [1] above 200 µM.

As to `Cc1ccccc1OCCSc1nc2ccccc2[nH]1`, the IC50 on Androgen receptor [1] was found to be 19 µM.

For the compound `Cc1ccc(C)c(OCCSc2nc3ccccc3n2CC(=O)O)c1`, on Androgen receptor [1], the IC50 was above 200 µM.

`Cc1cccc(OCCSc2nc3ccccc3n2CCOc2ccccc2)c1` had an IC50 at Androgen receptor [1] above 200 µM.

`COC(=O)Cn1c(SCCOc2ccc(C)c(C)c2)nc2ccccc21` returned a 50% inhibitory concentration (IC50) against Androgen receptor [1] above 200 µM.

`CCc1cccc(OCCSc2nc3ccccc3n2CC(=O)OC)c1` showed an IC50 against Androgen receptor [1] above 200 µM.

`c1ccc(OCCSc2nc3ccccc3o2)cc1` had an IC50 against Androgen receptor [1] above 200 µM.

Compound `c1ccc(CCCSc2nc3ccccc3[nH]2)cc1` displayed a concentration for half-maximal inhibition (IC50) on Androgen receptor [1] of 12 µM.

Compound `NS(=O)(=O)c1ccc(OCCSc2nc3ccccc3[nH]2)cc1` gave an IC50 against Androgen receptor [1] of 62 µM.

`Clc1ccc(OCCSc2nc3ccccc3[nH]2)cc1` had a 50% inhibitory concentration (IC50) against Androgen receptor [1] of 4 µM.

Take `OCCn1c(SCCOc2ccccc2)nc2ccccc21`: the half-maximal inhibitory concentration (IC50) against Androgen receptor [1] was above 200 µM.

For `CCn1c(SCCOc2cccc(C)c2)nc2ccccc21`, the IC50 at Androgen receptor [1] came out at 35 µM.

`Cc1cccc(OCCSc2nc3ccccc3n2CC(=O)O)c1`: the IC50 at Androgen receptor [1] is above 200 µM.

Take `NS(=O)(=O)c1cccc2cc(SCCOc3ccccc3)[nH]c12`: the inhibition result in assay [2] is “inactive”. Besides, the “growth inhibition (GI)” value with PC-3 was “inactive”. Further, the “growth inhibition (GI)” value in the assay with LNCaP [3] and with LNCaP [4] was “Active” each time. Further, the IC50 was 6.4 µM against Androgen receptor [5], 1600 nM on Androgen receptor [6] and 1.5 µM on Androgen receptor [1].

Take `Cc1cccc(C)c1OCCSc1nc2ccccc2[nH]1`: the inhibition entry in assay [2] was “inactive”. Further, the “growth inhibition (GI)” value with PC-3 was “inactive”. Further, the “growth inhibition (GI)” value in the assay with LNCaP [3] and in the assay with LNCaP [4] was “Active” each time. In addition, the 50% inhibitory concentration (IC50) turned out to be 6.8 µM against Androgen receptor [5], 1900 nM on Androgen receptor [6] and 2.7 µM against Androgen receptor [1].

`COCCn1c(SCCOc2ccc(C)cc2)nc2ccccc21`: at Androgen receptor [1], the half-inhibitory concentration (IC50) worked out at 12.7 µM.

As for `CCn1c(SCCOc2ccccc2)nc2ccccc21`, the concentration for half-maximal inhibition (IC50) at Androgen receptor [1] stood at 12 µM.

For the compound `O=S(=O)(CCOc1ccccc1)c1nc2ccccc2[nH]1`, at Androgen receptor [1], the IC50 is above 200 µM.

Compound `Cc1ccc(OCCSc2nc3ccccc3n2CCC(=O)O)cc1` had an IC50 against Androgen receptor [1] above 200 µM.

Regarding `c1ccc(OCCCSc2nc3ccccc3[nH]2)cc1`, the IC50 against Androgen receptor [1] is above 200 µM.

As for `COC(=O)Cn1c(SCCOc2ccc(C)cc2)nc2ccccc21`, half-maximal inhibition against Androgen receptor [1] (IC50) required 32.9 µM.

Take `Cc1ccc(OCCSc2nc3ccccc3[nH]2)cc1`: inhibition against Androgen receptor [1] was half-maximal at 7 µM (IC50).

As for `CCOC(=O)Cn1c(SCCOc2ccc(C)c(C)c2)nc2ccccc21`, at Androgen receptor [1], the IC50 was 40.3 µM.

`CCOC(=O)Cn1c(SCCOc2cccc(C)c2)nc2ccccc21` returned an IC50 on Androgen receptor [1] of 14.1 µM.

Take `c1ccc(CCSc2nc3ccccc3[nH]2)cc1`: the IC50 against Androgen receptor [1] amounted to 7.4 µM.

As to `CCOC(=O)Cn1c(SCCOc2cccc(CC)c2)nc2ccccc21`, the 50% inhibitory concentration (IC50) on Androgen receptor [1] amounted to 55 µM.

Turning to `Cc1ccc(OCCSc2nc3ccccc3n2CC(=O)O)cc1`, at Androgen receptor [1], the concentration for half-maximal inhibition (IC50) came out at 164 µM.

`CCOc1cccc(OCCSc2nc3ccccc3n2CCOc2ccc(C)cc2)c1` registered a 50% inhibitory concentration (IC50) at Androgen receptor [1] of 22.8 µM.

Regarding `C=CCn1c(SCCOc2ccccc2)nc2ccccc21`, the IC50 against Androgen receptor [1] is above 200 µM.

For `c1ccc(NCCSc2nc3ccccc3[nH]2)cc1`, the IC50 against Androgen receptor [1] is above 200 µM.

`CC(C)(C)c1cccc(OCCSc2nc3ccccc3n2CC(=O)O)c1` had a half-maximal inhibitory concentration (IC50) against Androgen receptor [1] above 200 µM.

Consider `Clc1cccc(OCCSc2nc3ccccc3[nH]2)c1`, for which, at Androgen receptor [1], half-maximal inhibition (IC50) was put at 5 µM.

As for `[O-][S+](CCOc1ccccc1)c1nc2ccccc2[nH]1` (stereo not drawn), at Androgen receptor [1], the IC50 was above 200 µM.

The compound `Cc1ccc(OCCSc2nc3ccccc3n2CC(=O)OC(C)C)cc1` showed a half-maximal inhibitory concentration (IC50) against Androgen receptor [1] of 11.1 µM.

Consider `Cc1ccc(OCCSc2nc3ccccc3n2CC(=O)OC(C)C)cc1C`, for which, at Androgen receptor [1], inhibition was half-maximal at 30.6 µM (IC50).

Compound `Cc1cccc(OCCSc2nc3ccccc3n2CC(=O)OC(C)C)c1` showed a concentration for half-maximal inhibition (IC50) at Androgen receptor [1] of 13.7 µM.

In the case of `Cc1cccc(OCCSc2nc3ccccc3n2CCC(=O)O)c1`, the half-inhibitory concentration (IC50) against Androgen receptor [1] is above 200 µM.

As for `c1ccc(OCCSc2cc3ccccc3[nH]2)cc1`, the IC50 against Androgen receptor [1] was determined as 5.4 µM.

With `Cc1cc(C)cc(OCCSc2nc3ccccc3n2CC(=O)O)c1`, the IC50 against Androgen receptor [1] is above 200 µM.

Regarding `Cc1cccc(OCCSc2nc3ccccc3n2C)c1`, the IC50 on Androgen receptor [1] amounted to 45 µM.

`Cc1cccc(OCCSc2nc3ccccc3[nH]2)c1`: the inhibition entry in assay [2] was “inactive”. Moreover, the “growth inhibition (GI)” value in the assay with PC-3 is “inactive”. Besides, the “growth inhibition (GI)” value with LNCaP [3] and in the assay on LNCaP [4] was “Active” each time. The half-maximal inhibitory concentration (IC50) against Androgen receptor [5] amounted to 13 µM; on Androgen receptor [6], 3300 nM; on Androgen receptor [1] it was 1.8 µM.

Regarding `Cc1cccc(OCCSc2nc3ccccc3n2CC(=O)N2CCOCC2)c1`, the IC50 against Androgen receptor [1] was above 200 µM.

At Androgen receptor [1], `c1ccc(OCCNc2nc3ccccc3[nH]2)cc1` had an IC50 above 200 µM.

On to `COCCn1c(SCCOc2cccc(C)c2)nc2ccccc21`, for which, at Androgen receptor [1], half-maximal inhibition (IC50) was put at 24.1 µM.

In turn, `c1ccc(OCCCc2nc3ccccc3[nH]2)cc1` yielded a 50% inhibitory concentration (IC50) against Androgen receptor [1] above 200 µM.

In turn, `Cc1ccc(OCCSc2nc3ccccc3n2CC(=O)O)cc1C` came in with a half-maximal inhibitory concentration (IC50) against Androgen receptor [1] above 200 µM.

As to `CCc1cccc(OCCSc2nc3ccccc3n2CC(=O)O)c1`, the IC50 on Androgen receptor [1] is above 200 µM.

`CCN(CC)C(=O)Cn1c(SCCOc2cccc(C)c2)nc2ccccc21` yielded a half-maximal inhibitory concentration (IC50) against Androgen receptor [1] above 200 µM.

The compound `C=CCc1cccc(OCCSc2nc3ccccc3n2CC(=O)OC)c1` yielded an IC50 against Androgen receptor [1] above 200 µM.

As to `c1ccc(OCCSc2nc3ccccc3[nH]2)cc1`, in assay [2], the inhibition entry is “inactive”. The “growth inhibition (GI)” value in the assay with PC-3, in the assay with LNCaP [3] and in the assay on LNCaP [4] was “inactive” throughout.

Take `CCOC(=O)Cn1c(SCCOc2cc(C)cc(C)c2)nc2ccccc21`: the IC50 against Androgen receptor [1] was above 200 µM.

On to `CCc1cccc(OCCSc2nc3ccccc3n2CCC(=O)O)c1`, for which, on Androgen receptor [1], the half-maximal inhibitory concentration (IC50) is above 200 µM.

What is called IC50 is the point on the concentration scale where inhibition reaches its midpoint.

For the origin of these results see ChEMBL document CHEMBL2311268, “Targeting the binding function 3 (BF3) site of the androgen receptor through virtual screening. 2. development of 2-((2-phenoxyethyl) thio)-1H-benzimidazole derivatives” (J Med Chem, 2013).
